In ChEMBL document CHEMBL4513216, “Probing the Open Global Health Chemical Diversity Library for Multistage-Active Starting Points for Next-Generation Antimalarials” (ACS Infect Dis, 2020):

Test: Toxicity liver stage against HepG2, at 10uM
Type: cell-based
Parameters: test concentration 10 uM, cell line HepG2-A16-CD81EGFP
Settings: human, HepG2-A16-CD81EGFP cells; read-out: INHIBITION
In short: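 Uninfected HepG2-A16-CD81EGFP cells, 3 × 10^3 per well, 1536-well, plated on prespotted compound at 10 μM final, parasite-free screening media added to match infected plates; puromycin 10 μM positive, DMSO 0.5% negative; run in parallel with 48 h PbLuc assay at 37 °C, 5% CO2; viability by CellTiter-Glo luminescence, normalized to controls.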

Compound | cytotoxicity at 10 µM [%]
Cc1ccc(Oc2ncccc2C(=O)N(C)CCCN(C)C)cc1 | 1.73
CC(=O)N1N=C(c2ccccc2)OC1C(=O)NCCN(C(C)C)C(C)C (centres undefined) | 0.238
COc1cc(N2C[C@H]3OCC[C@H]3[C@H](C(=O)N3CCCC3)C2)ncn1 | 4.99
Cn1cc(CN2CCC3(CC2)COC(COc2ccccn2)C3)cn1 (centres undefined) | 0.719
Cc1cccc(C)c1Nc1noc2c1CN(C(=O)c1ccn(C)n1)CC2 | 5.69
COCC(=O)Nc1ccc(N2CCC(OC)CC2)c(C(F)(F)F)c1 | -0.0399
Cn1ccnc1CN1CCCCC1c1nc(-c2ccccc2)no1 (centres undefined) | -47.5
O=C1CCCCN1CSc1nnnn1-c1ccc(Cl)cc1 | -48.4
Cn1ccc(CNC(=O)Nc2ccc(S(=O)(=O)C(F)F)cc2)c1 | 5.93
COC(C(=O)NCc1c(C)nc2cc(=O)[nH]n2c1C)c1ccccc1 (centres undefined) | 0.493
Cn1cnc(S(=O)(=O)N2CCCc3c(F)cc(F)cc32)c1Cl | 0.333
Cc1nc(CN2CCCC2Cn2ccnc2C(C)C)nc2ccccc12 (centres undefined) | -56.8
Cc1csc(CN(CC2CCCO2)C(=O)c2cccnc2C)n1 (centres undefined) | 0.459
Cc1cc(Br)oc1C(=O)N1CCCN(CC(N)=O)CC1 | 0.71
CCc1ncc2c(n1)CN(Cc1nnc(C(C)C)o1)CC2 | -4.54
CC(COc1ccccc1F)NC(=O)N[C@@H]1C=C[C@H](CO)C1 (some centres undefined) | 3.53
Cn1cc(CNc2ccc(CCN3CCC(C(N)=O)CC3)cc2)cn1 | -6.21
Cc1cnn(-c2cccc(N3CCCC3)n2)c1 | -6.26
O=C(CCc1cncc(F)c1)NS(=O)(=O)c1ccc(F)cc1F | -7.49
Cc1cc(CNc2ccc(C(F)(F)F)cc2)no1 | -54
OCC(O)CSCc1cn(-c2ccc(Cl)c(Cl)c2)nn1 (centres undefined) | 8.55
O=S(=O)(c1cccs1)N1Cc2nc(COCC3CC3)oc2C1 | -109

Compound | cytotoxicity at 10 µM [%]
Cc1nc(N2CCOCC2)nc2c1CCN(C(=O)C1(C#N)CC1)CC2 | -117
O=C([C@@H]1CCO[C@@H]2CCN(CC3CCOCC3)C[C@H]21)N1CCCC1 | -114
Cc1ncnc2c1CCN(S(=O)(=O)C1CC1)CC2 | -108
O=C(NCc1ccncc1)C1CN(c2nc3ccccc3s2)CCN1 (centres undefined) | -105
CC(C)(N)c1cn(C2CCN(c3ncccc3Cl)CC2)nn1 | -48
O=C(c1cnc(Nc2ccccc2)nc1)N1CCC2(CCNCC2)CC1 | -5.96
c1ccc(-n2cnnc2CCCN2CCOCC2)cc1 | -1.16
Cc1nc(CN2CCCCC2CCc2ccc(O)cc2)no1 (centres undefined) | 1.18
Cc1ccc(O)c(CN2CCn3nc(C(=O)N4CCCC4)cc3C2)n1 | 1.5
Cc1ccc2c(n1)N(CC1CC1)CCN(C(=O)NC1CC1)C2 | -3.09
CCOCC1c2c(cnn2CC2CC2)CCN1Cc1nccs1 (centres undefined) | 85.9
Cc1occc1C(=O)N1CCO[C@H]2[C@H](OCc3ccccn3)CC[C@@H]21 | -104
CC(C)NC(=O)N1CCN(CC2CC2)c2ncccc2C1 | -108
O=C(NCC1CC1)[C@H]1C[C@@H]2CCN(Cc3ccc4c(c3)OCO4)C[C@@H]2O1 | -0.208
CC(C)CN1CCC(c2nc3ccc(NC(C)C)cn3n2)CC1 | 1.13
CN(C)CCO[C@H]1CN(Cc2ccco2)[C@@H]2COC[C@H]12 | -98.2
O=C(Cc1cccs1)N1C[C@H]2CN(CC3CCCO3)CC[C@H]2C1 (some centres undefined) | 4.96
c1cncc(CN2Cc3nccn3CC(Cn3cccn3)C2)c1 (centres undefined) | -102
Fc1cnccc1CN1CCCC2(CCN(c3ncccn3)CC2)C1 | -112
O=C(NCc1cnc2n1CCN(Cc1nccs1)CC2)C1CCC1 | 0.588
Fc1cnc(N2CCO[C@H]3CN(CC4CCCCC4)C[C@H]32)nc1 | 6.61
O=C([C@H]1CCCO1)N1CCN(CCn2cccn2)c2ncccc2C1 | -106
